Experimental data published in PubChem BioAssay.
The source made the active and inactive calls. Rule as the data show it, unless noted: active = inhibition above about 30%; inactive = the rest. Peptide text beside a SMILES is read from it. * marks the point of attachment. Boc = CC(C)(C)OC(=O)*

Columns and labels:
[1] = Her2 expression decrease, cell viability multiplex – SKBR3 breast tumor cells, AlphaScreen, ATP viability, primary screen (AID 461;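 active = Her2 level under about 52% in both replicate screens, with viability over 70% of control, limit read from the data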;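 as to Her2 level: lower value means less Her2 protein in the cells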;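 as to viability: percent of carrier control wells set as 100% viability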); settings: SKBR3 Her2 protein level, 18-24 h, measured here: SKBR3 viability, ATP luminescence, at 10 µM
[2] = target: Receptor tyrosine-protein kinase erbB-2 (Homo sapiens) (UniProt P04626); experiment: as above; settings: 18-24 h, at 10 µM, stronger effect = lower value
Receptor tyrosine-protein kinase erbB-2 (Homo sapiens), sequence (P04626 whole entry, looked up): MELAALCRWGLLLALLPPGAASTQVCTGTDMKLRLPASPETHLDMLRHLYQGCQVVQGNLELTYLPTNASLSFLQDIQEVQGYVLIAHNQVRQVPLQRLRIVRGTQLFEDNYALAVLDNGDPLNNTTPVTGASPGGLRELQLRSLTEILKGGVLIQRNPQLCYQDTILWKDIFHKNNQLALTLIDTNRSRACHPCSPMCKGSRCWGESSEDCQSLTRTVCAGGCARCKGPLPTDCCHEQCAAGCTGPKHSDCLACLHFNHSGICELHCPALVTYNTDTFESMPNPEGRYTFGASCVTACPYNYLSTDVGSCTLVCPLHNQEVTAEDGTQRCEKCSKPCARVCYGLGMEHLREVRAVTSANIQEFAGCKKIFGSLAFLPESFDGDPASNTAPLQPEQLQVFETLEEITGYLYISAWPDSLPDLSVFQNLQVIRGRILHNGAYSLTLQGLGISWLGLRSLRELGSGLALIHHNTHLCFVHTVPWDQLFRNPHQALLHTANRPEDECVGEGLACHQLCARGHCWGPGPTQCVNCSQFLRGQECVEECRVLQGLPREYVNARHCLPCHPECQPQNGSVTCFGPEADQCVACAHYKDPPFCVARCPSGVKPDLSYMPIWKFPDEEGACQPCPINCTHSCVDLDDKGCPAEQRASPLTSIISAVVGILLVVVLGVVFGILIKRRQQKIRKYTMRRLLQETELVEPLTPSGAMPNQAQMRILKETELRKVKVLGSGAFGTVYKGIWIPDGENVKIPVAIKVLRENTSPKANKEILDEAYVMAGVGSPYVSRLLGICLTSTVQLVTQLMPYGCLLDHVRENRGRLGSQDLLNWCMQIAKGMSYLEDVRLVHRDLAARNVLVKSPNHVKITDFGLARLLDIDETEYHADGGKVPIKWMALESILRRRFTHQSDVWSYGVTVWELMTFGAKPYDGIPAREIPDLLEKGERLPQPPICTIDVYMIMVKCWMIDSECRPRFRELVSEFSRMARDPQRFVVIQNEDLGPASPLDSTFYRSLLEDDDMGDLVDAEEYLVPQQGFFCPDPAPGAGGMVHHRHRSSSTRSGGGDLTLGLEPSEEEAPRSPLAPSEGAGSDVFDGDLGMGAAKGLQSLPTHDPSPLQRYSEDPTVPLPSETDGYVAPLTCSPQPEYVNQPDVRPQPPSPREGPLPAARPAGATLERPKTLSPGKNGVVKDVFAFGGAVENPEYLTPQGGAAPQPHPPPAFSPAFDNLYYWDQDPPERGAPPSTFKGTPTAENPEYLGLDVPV

[3] = reduced viability of SK-BR-3 breast cancer cells – cell-based, 24 h, human, pilot screen (AID 572;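 active = viability at or below 10% of carrier control in both of two separate runs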;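 also: compound exposure lasted between 18 and 24 h rather than exactly 24 h; 100% = carrier-treated control wells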); settings: SK-BR-3 viability, CellTiter-Glo luminescence, at 10 µM, stronger effect = lower value
[4] = HUVEC growth inhibition – cell-based, human, primary screen (AID 575;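 active = viability at or below 30% in both replicate assays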;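 also: 100% = median of untreated cell wells with 0.1% DMSO on each plate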); settings: HUVEC proliferation, CellTiter-Glo luminescence, 72 h; at 10 µM; stronger effect = lower value
Summary of the method: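 Timing: 72 h treatment at 37 °C; material: HUVEC primary cells; technique: CellTiter-Glo luminescence measuring cellular ATP; controls: vehicle and MePR control wells; measure: percent of median DMSO-control luminescence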

[5] = H69AR cell proliferation blockers – human, duplicate replicates, primary screen (AID 580;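 active = viability at or under a set limit in both replicates, limit being median viability minus 3 SD, cut at about 48% in these data, passing the limit was not always enough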;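 also: 100% = mean luminescence of untreated wells and 0% = no signal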); settings: H69AR lung tumor cells viability, ATP luminescence, 72 h; at 10 µM; stronger effect = lower value
[6] = MRP1 drug-resistance reversers in H69AR cells – cell-based, doxorubicin co-treatment, pilot screen (AID 601;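 active = viability loss from added drug above about 55%, and viability with drug at most 40%, in both replicates, limit read from the data, passing the limit was not always enough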); settings: CellTiter-Glo, 72 h, at 10 µM; for differential viability (reversal): stronger effect = higher value
[7] = yeast transport mutant growth inhibition pilot in 384-well plates, post-Golgi transport modulator project (AID 636; in the data active = inhibition above about 31%); settings: absorbance 615 nm, about 18 h, stronger effect = higher value
[8] = growth suppression of yeast trafficking mutant, preliminary HTS, modulators of trafficking downstream of Golgi apparatus project, 1536-format plate, OD 615 nm (AID 637); settings: yeast transport mutant growth, absorbance 615 nm, 18 h; stronger effect = higher value
[9] = H69AR cells + 2 uM doxorubicin, measured here: viability with 2 uM doxorubicin, stronger effect = lower value
[10] = H69AR cells, compound alone cytotoxicity

Row | Structure (SMILES) | viability [1] [%] | Her2 level [2] | viability [3] | viability [4] | viability [5] | differential viability (reversal) ([6]; H69AR cells + 2 uM doxorubicin) | viability [6, 9] [%] | viability [6, 10] [%] | inhibition [7] | inhibition [8]
1 | Cc1nc2c(=O)oc3ccccc3c2n1-c1ccccc1 | 117 | 100% (inactive) | 117% (inactive) | 107% (inactive) | 98.4% (inactive) | 13.4% (inactive) | 85.1 | 98.4 | -6.93% (inactive) | 2.74% (inactive)
2 | Cc1cc(C)c2cc3c(ccn3C3OC[C@H](O)[C@H](O)[C@H]3O)cc2n1 (stereo not given in full) | 95 | 105% (inactive) | 95% (inactive) | 90.2% (inactive) | 97.4% (inactive) | 7.18% (inactive) | 90.3 | 97.4 | -1.92% (inactive) | 1% (inactive)
3 | CCOc1ncccc1C(=O)OCC(=O)N1CC(=O)Nc2ccccc21 | 87 | 97% (inactive) | 87% (inactive) | 100% (inactive) | 99.7% (inactive) | 2.01% (inactive) | 97.7 | 99.7 | -0.78% (inactive) | -4.92% (inactive)
4 | Cc1cc(NCCN2CCCCC2)n2c(nc3ccccc32)c1C#N | 87.5 | 65.5% (inactive) | 87.5% (inactive) | 96.2% (inactive) | 85.1% (inactive) | -7.47% (inactive) | 92.6 | 85.1 | -5.6% (inactive) | 4.1% (inactive)
5 | FC(F)(F)c1cccc(N2CCN(c3nnnn3-c3ccccc3)CC2)c1 | 85 | 88.5% (inactive) | 85% (inactive) | 81% (inactive) | 84.7% (inactive) | 0.31% (inactive) | 84.4 | 84.7 | -5.84% (inactive) | -2.22% (inactive)
6 | O=C1NC2=C(C(=O)CCC2)C(c2ccc3ncccc3c2)N1 (stereo not given) | 106 | 91% (inactive) | 106% (inactive) | 115% (inactive) | 98.4% (inactive) | 12.6% (inactive) | 85.8 | 98.4 | -1.64% (inactive) | 1.9% (inactive)
7 | CCOC(=O)CSC1=C(C#N)C(=O)NC2(CCCCC2)S1 | 108 | 106% (inactive) | 108% (inactive) | 100% (inactive) | 108% (inactive) | 12.1% (inactive) | 95.9 | 108 | -6.16% (inactive) | -5.24% (inactive)
8 | COc1ccc(CCn2c(=N)c(C#N)cc3c(=O)n4ccccc4nc32)cc1 | 95 | 84.5% (inactive) | 95% (inactive) | 79.7% (inactive) | 65.2% (inactive) | 2.31% (inactive) | 62.9 | 65.2 | -8.78% (inactive) | 5.17% (inactive)
9 | CN(CC(=O)N1CCN(c2ccc(F)cc2)CC1)S(=O)(=O)c1ccc(F)cc1 | 97 | 95.5% (inactive) | 97% (inactive) | 88.4% (inactive) | 86.6% (inactive) | -7.95% (inactive) | 94.5 | 86.6 | -6.18% (inactive) | 5.25% (inactive)
10 | O=C1CSC(c2cccc(F)c2)N1c1ccccc1F (stereo not given) | 86 | 102% (inactive) | 86% (inactive) | 98.8% (inactive) | 97.5% (inactive) | 9.31% (inactive) | 88.2 | 97.5 | -4.87% (inactive) | 7.38% (inactive)
11 | O=C(OC1CCOC1=O)c1ccc(S(=O)(=O)N2CCCCCC2)cc1 (stereo not given) | 95.5 | 113% (inactive) | 95.5% (inactive) | 95.3% (inactive) | 106% (inactive) | 12.5% (inactive) | 93.6 | 106 | 0.26% (inactive) | 1.83% (inactive)
12 | CC(=O)c1cn(CC(=O)NCc2ccc3c(c2)OCO3)c2ccccc12 | 102 | 93% (inactive) | 102% (inactive) | 98.4% (inactive) | 99% (inactive) | 6.8% (inactive) | 92.2 | 99 | -9.32% (inactive) | 3.65% (inactive)
13 | CN(C)S(=O)(=O)N1CCN(c2cccc(Cl)c2)CC1 | 112 | 101% (inactive) | 112% (inactive) | 92% (inactive) | 91% (inactive) | -15% (inactive) | 106 | 91 | 0% (inactive) | 27% (inactive)
14 | C=C(Cl)COC(=O)[C@H]1C2C=CC(C2)C1C(=O)O (stereo not given in full) | 99.5 | 120% (inactive) | 99.5% (inactive) | 106% (inactive) | 101% (inactive) | 3.48% (inactive) | 98 | 101 | -2.8% (inactive) | -6.67% (inactive)
15 | O=C(Cn1nnc(-c2ccc(CN3CCOCC3)cc2)n1)NC1CCCCC1 | 108 | 104% (inactive) | 108% (inactive) | 106% (inactive) | 101% (inactive) | 4.09% (inactive) | 97.1 | 101 | -5.73% (inactive) | 3.28% (inactive)
16 | Cc1cc(C(=O)NCCCc2ccccc2)no1 | 100 | 86% (inactive) | 100% (inactive) | 91.4% (inactive) | 107% (inactive) | 18.6% (inactive) | 88.7 | 107 | -5% (inactive) | -2.83% (inactive)
17 | Nn1c(SCc2csc(-c3ccccc3)n2)nnc1-c1cccs1 | 83 | 82.5% (inactive) | 83% (inactive) | 85.2% (inactive) | 97.3% (inactive) | 6.11% (inactive) | 91.2 | 97.3 | -9.05% (inactive) | 5.25% (inactive)
18 | CN1CCN(CC(=O)Nc2ccc(Cl)cc2Cl)CC1 | 85.5 | 95% (inactive) | 85.5% (inactive) | 91.6% (inactive) | 93.8% (inactive) | 3.29% (inactive) | 90.5 | 93.8 | -3.29% (inactive) | 2.74% (inactive)
19 | COc1ccc(-c2noc(-c3cc(Cl)ccc3Cl)n2)cc1OC | 122 | 78% (inactive) | 122% (inactive) | 94.9% (inactive) | 107% (inactive) | 18.4% (inactive) | 88.1 | 107 | -2.67% (inactive) | -4.52% (inactive)
20 | Cc1cc(S(=O)(=O)NC2CCCCC2)ccc1OCC(=O)NCc1ccccn1 | 91.5 | 84% (inactive) | 91.5% (inactive) | 105% (inactive) | 99.1% (inactive) | 6.34% (inactive) | 92.8 | 99.1 | -0.53% (inactive) | 4.52% (inactive)
21 | COc1cccc(Oc2cnc(N)nc2-c2ccc(OC)cc2O)c1 | 91.5 | 74.5% (inactive) | 91.5% (inactive) | 67.1% (inactive) | 10.8% (active) | -47.3% (inactive) | 58.2 | 10.8 | -0.52% (inactive) | -5.5% (inactive)
22 | CC1CCN(C(=O)CSc2nc3ccccc3[nH]2)CC1 | 82 | 99.5% (inactive) | 82% (inactive) | 91.8% (inactive) | 109% (inactive) | 14.7% (inactive) | 94.6 | 109 | 0.26% (inactive) | 6% (inactive)
23 | O=C(CCCC(=O)OCC(=O)NC1CCCC1)Nc1ccccn1 | 95.5 | 88% (inactive) | 95.5% (inactive) | 98.1% (inactive) | 96.9% (inactive) | -6.12% (inactive) | 103 | 96.9 | -6.8% (inactive) | 3.28% (inactive)
24 | Cc1ccc(-n2ncc3c(=O)[nH]c(SCC(=O)N4CCN(c5ccccc5)CC4)nc32)cc1 | 86 | 77% (inactive) | 86% (inactive) | 92.2% (inactive) | 76.3% (inactive) | 4.85% (inactive) | 71.5 | 76.3 | -5.79% (inactive) | -1.17% (inactive)
25 | O=S(=O)(c1ccccc1)N(Cc1nc(-c2ccccc2)no1)C1CCCCC1 | 88 | 77% (inactive) | 88% (inactive) | 96.1% (inactive) | 75.5% (inactive) | -4.17% (inactive) | 79.6 | 75.5 | -6.27% (inactive) | -3.33% (inactive)
26 | O=C1C2CC=C(Cl)CC2C(=O)N1c1ncn[nH]1 (stereo not given) | 86.5 | 96% (inactive) | 86.5% (inactive) | 106% (inactive) | 103% (inactive) | 2.85% (inactive) | 101 | 103 | 0.27% (inactive) | -5.32% (inactive)
27 | CC(NC(=O)OC(C)(C)C)C(=O)N1CCCC1C(=O)NC(Cc1ccccc1)C(N)=O (stereo not drawn) (Boc-Ala-Pro-Phe-NH2; configuration not given here) | 105 | 94% (inactive) | 105% (inactive) | 95.6% (inactive) | 101% (inactive) | 4.26% (inactive) | 97.1 | 101 | -1.73% (inactive) | 4.68% (inactive)
28 | O=c1[nH]c(SCc2ccccc2Cl)nc2c1CCCC2 | 100 | 75.5% (inactive) | 100% (inactive) | 65.4% (inactive) | 89.5% (inactive) | -3.21% (inactive) | 92.7 | 89.5 | -5.13% (inactive) | 0.17% (inactive)
